Experimental data as given in ChEMBL document CHEMBL3627708, “A multifunctional, light-activated prochelator inhibits UVA-induced oxidative stress” (Bioorg Med Chem Lett, 2015).
The source made the active and inactive calls. The rule behind the calls is not given here.

How the values were obtained:
[1] = Photoconversion of the compound in PBS buffer assessed as time required to show HAPI peak at 50 uM irradiated with UVA for 75 secs by LC-MS analysis; type: physicochemical; conditions: 75 s
Summary of the method: (§1)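 Prochelator solutions analysed by LC-MS before and after UVA irradiation. New peaks identified by matching elution times and mass spectra to authentic umbelliferone and HAPI.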

[2] = Photoconversion of the compound in PBS buffer assessed as time required to show umbelliferone peak at 50 uM irradiated with UVA for 75 secs by LC-MS analysis; type: physicochemical; conditions: 75 s; summary of the method: as §1
[3] = Metal chelating activity assessed as formation of compound-Fe3+ complex by measuring free calcein level at 10 uM irradiated with UVA for 15 secs measured after 1 hr by fluorescence-based microplate assay; type: physicochemical
Summary of the method: (§2)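 Calcein competition in PBS: 2 µM calcein with 2 µM (NH4)2Fe(SO4)2, forming Fe3+(calcein) in situ. Compound added at 10 µM, with or without 15 s photolysis in a photoreactor (λmax 350 nm). Calcein emission recorded 1 h after photolysis; triplicate, SD.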

[4] = Metal chelating activity assessed as formation of compound-Fe3+ complex by measuring free calcein level at 10 uM after 1 hr by fluorescence-based microplate assay in absence of UVA irradiation; type: physicochemical; summary of the method: as §2
[5] = Inhibition of Fe-dependent reactive oxygen species formation at 10 to 100 uM after 1 hr by H2DCF-DA-based fluorescence assay in absence of UVA irradiation; type: functional
Summary of the method: (§3)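 H2DCF (20 µM) in PBS pH 7.4 with 10 µM FeCl3, 10 µM NTA, 1 mM ascorbic acid and 1 mM H2O2. Wells dosed with chelator or prochelator, the latter either irradiated (+) or not irradiated (−) with UVA. DCF fluorescence read at ex 485/em 535 nm. Background from wells with only H2DCF and buffer subtracted.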

[6] = Inhibition of Fe-dependent reactive oxygen species formation at 200 uM after 1 hr by H2DCF-DA-based fluorescence assay in absence of UVA irradiation; type: functional; summary of the method: as §3
[7] = Inhibition of Fe-dependent reactive oxygen species formation at 10 to 200 uM irradiated with UVA for 15 secs measured after 1 hr by H2DCF-DA-based fluorescence assay; type: functional; summary of the method: as §3
ARPE-19 [8] = experiment: Cytoprotective activity in human ARPE19 cells assessed as reduction of UVA radiation-mediated cell death at < 50 uM preincubated for 2 hrs followed by 40 mins UVA irradiation measured after 5 hrs by LDH release assay; type: functional, cell-based
Summary of the method: (§4)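 ARPE-19 retinal pigment epithelial cells pre-treated 2 h with compound (5–100 µM range tested), then exposed to UVA for 40 min at 600 kJ/m2. Cell death read 5 h after irradiation; triplicate wells per treatment, normalized to cells treated with 2% Triton X-100.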

ARPE-19 [9] = experiment: Cytoprotective activity in human ARPE19 cells assessed as reduction of UVA radiation-mediated cell death at 75 to 100 uM preincubated for 2 hrs followed by 40 mins UVA irradiation measured after 5 hrs by LDH release assay; type: functional, cell-based; summary of the method: as §4
[10] = Cytotoxicity against human ARPE19 cells assessed as cell viability up to 100 uM after 24 hrs by Cell Titer Blue assay; type: cell-based; conditions: arpe-19, 24 h
Summary of the method: (§5)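 ARPE-19 cells incubated with compound for 24 h or extended to 72 h, doses up to 100 µM, then assessed for cytotoxicity.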

[11] = Cytotoxicity against human ARPE19 cells assessed as cell viability at 75 to 100 uM after 72 hrs by Cell Titer Blue assay; type: cell-based; conditions: arpe-19, 72 h; summary of the method: as §5
[12] = Cytotoxicity against human ARPE19 cells assessed as cell viability at <25 uM after 72 hrs by Cell Titer Blue assay; type: cell-based; conditions: arpe-19, 72 h; summary of the method: as §5
[13] = […] of Fe-dependent reactive oxygen species formation after 90 mins by H2DCF-DA-based fluorescence assay; type: physicochemical; conditions: 1.5 h
Summary of the method: (§6)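 H2DCF (20 µM) oxidation to DCF driven by 10 µM FeCl3, 10 µM NTA, 1 mM H2O2 and 1 mM ascorbate in PBS pH 7.4. Compound tested over a concentration range alongside trolox. Control wells hold Fe, NTA, H2O2 and ascorbate only. DCF read at ex 485/em 535 nm.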

ARPE-19 [14] = experiment: Cytoprotective activity in human ARPE19 cells assessed as reduction of UVA radiation-mediated cell death at 5 to 100 uM preincubated for 2 hrs followed by 40 mins UVA irradiation measured after 5 hrs by LDH release assay; type: functional, cell-based; summary of the method: as §4
[15] = Inhibition of Fe-dependent reactive oxygen species formation at 10 to 5000 uM after 90 mins by H2DCF-DA-based fluorescence assay; type: functional; summary of the method: as §6
[16] = Inhibition of Fe-dependent reactive oxygen species formation after 1 hr by H2DCF-DA-based fluorescence assay; type: functional; summary of the method: as §3

SMILES | Time [1] [min] | Time [2] [min] | Activity [3] | Activity [4] | inhibition [5] | inhibition [6] | inhibition [7] | Activity (ARPE-19 [8]) | Activity (ARPE-19 [9]) | Activity [10] | Activity [11] | Activity [12] | Activity [13] | Activity (ARPE-19 [14]) | inhibition [15] | inhibition [16]
C/C(=N\NC(=O)c1ccncc1)c1ccccc1OC(=O)/C=C/c1ccc(O)cc1O | 11.7 | 8.3 | Active | Not Active | inactive | Active | Active | Active | inactive | Non-toxic | Toxic | Non-toxic | – | – | – | –
O=c1ccc2ccc(O)cc2o1 [UMBELLIFERONE] | – | – | – | – | – | – | – | – | – | Non-toxic | – | – | Dose-dependent effect | inactive | – | –
Cc1c(C)c2c(c(C)c1O)CCC(C)(C(=O)O)O2 (stereo not drawn) | – | – | – | – | – | – | – | – | – | – | – | – | – | – | Active | –
C/C(=N\NC(=O)c1ccncc1)c1ccccc1O | – | – | Active | Active | – | – | – | – | – | Non-toxic | Toxic | Non-toxic | – | Active | – | Dose-dependent effect
